# From ChEMBL document CHEMBL4406895, “Discovery of amide-bridged pyrrolo[2,3-d]pyrimidines as tumor targeted classical antifolates with selective uptake by folate receptor α and inhibition of de novo purine nucleotide biosynthesis” (Bioorg Med Chem, 2019)
# Active and inactive are the calls of the source. The calls are words filed in the database; no cut-off is given here.
# What was measured:
# [1] = Antiproliferative activity in Chinese hamster R2 cells deficient in RFC, PCFT, and FRalpha assessed as reduction in cell growth after 96 hrs by Cell-Titer Blue assay; format: cell-based; settings: Cricetulus griseus, R2, 96 h
# Method in brief: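 CHO sublines were transfected lines kept with 1 mg/ml G418 (R2 is the transporter-null parent). Cells were exposed to 0–1000 nM drug for 96 h at 37 °C, 5% CO2, in folate-free RPMI with 10% dFBS and 25 nM leucovorin. CellTiter-Blue fluorescence read at ex 560/em 590 nm. IC50 is 50% loss of growth from dose–response curves, mean ± SE of 3–10 experiments.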
# [2] = Binding affinity to human FRalpha/RFC/PCFT expressed in KB cells assessed as antiproliferative activity measured as reduction in cell growth after 96 hrs by Cell-Titer Blue assay; format: cell-based
# Method in brief: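 RT16 cells were precultured 72 h in folate-free RPMI with 10% dFBS; KB cells were maintained in folate-free RPMI with 10% FBS. Drug at 0–1000 nM for 96 h at 37 °C, 5% CO2, with 2 nM leucovorin. Parallel wells had 200 nM folic acid to block FR uptake. CellTiter-Blue fluorescence (ex 560/em 590 nm). IC50 from dose–response, mean ± SE of 3–10 experiments.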
# KB [3] = assay: Antiproliferative activity against human KB cells at 0.1 to 10000 nM after 96 hrs in presence of 60 uM adenosine by Cell-Titer blue assay; format: functional, cell-based
# Method in brief: (§1)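 KB cells grown in folate-, nucleoside- and glycine-free RPMI 1640 with 10% dialyzed FBS, L-glutamine, antibiotics and 2 nM leucovorin across a drug concentration range. Protectants: thymidine 10 μM, glycine 130 μM, adenosine 60 μM or AICA 320 μM. Parallel incubations had no additions. Viable cells read by CellTiter-Blue fluorescence. At least triplicate experiments.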
# [4] = molecular target: T1, Trifunctional purine biosynthetic protein adenosine-3 (Homo sapiens) (UniProt P22102); assay: Inhibition of GAFTase in human KB cells assessed as inhibition of [14C(U)glycine incorporation into [14C]formyl GAR preincubated for 30 mins followed by [14C](U)glycine addition and measured after 16 hrs; format: cell-based
# T1 sequence (whole entry): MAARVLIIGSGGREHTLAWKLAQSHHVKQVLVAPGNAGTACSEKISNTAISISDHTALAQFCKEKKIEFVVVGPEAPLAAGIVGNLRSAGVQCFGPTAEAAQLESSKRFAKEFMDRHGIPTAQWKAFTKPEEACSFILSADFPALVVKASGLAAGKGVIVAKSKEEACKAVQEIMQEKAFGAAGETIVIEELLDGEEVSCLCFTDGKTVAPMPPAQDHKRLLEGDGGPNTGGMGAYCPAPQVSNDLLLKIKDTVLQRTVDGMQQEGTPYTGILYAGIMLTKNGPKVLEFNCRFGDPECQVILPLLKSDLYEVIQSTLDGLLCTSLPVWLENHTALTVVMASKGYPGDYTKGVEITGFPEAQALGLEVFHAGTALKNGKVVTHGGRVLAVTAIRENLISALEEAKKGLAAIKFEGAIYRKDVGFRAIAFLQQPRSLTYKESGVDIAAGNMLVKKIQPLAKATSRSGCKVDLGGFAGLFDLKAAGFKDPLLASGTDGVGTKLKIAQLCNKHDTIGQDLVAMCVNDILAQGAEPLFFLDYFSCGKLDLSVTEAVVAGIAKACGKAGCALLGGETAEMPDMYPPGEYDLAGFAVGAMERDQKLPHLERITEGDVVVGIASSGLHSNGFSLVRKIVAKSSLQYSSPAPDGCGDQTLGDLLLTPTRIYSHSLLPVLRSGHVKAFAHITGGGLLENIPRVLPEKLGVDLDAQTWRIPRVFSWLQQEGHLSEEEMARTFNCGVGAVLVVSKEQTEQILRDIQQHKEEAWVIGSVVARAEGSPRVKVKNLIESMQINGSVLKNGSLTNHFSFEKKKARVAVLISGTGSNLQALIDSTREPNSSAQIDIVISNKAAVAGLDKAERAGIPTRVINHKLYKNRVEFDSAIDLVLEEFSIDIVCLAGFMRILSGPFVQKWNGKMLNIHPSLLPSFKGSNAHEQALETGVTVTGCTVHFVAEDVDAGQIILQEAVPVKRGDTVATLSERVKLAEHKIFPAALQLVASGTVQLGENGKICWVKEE
# Method in brief: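 KB cells adhered 24 h, then were washed and given drug (concentration range; DMSO controls) for 1 h in folate- and glutamine-depleted medium with 2 nM leucovorin. Azaserine 4 µM final was added for 30 min, then L-glutamine 2 mM and [14C(U)]glycine (0.1 mCi/L) for 16 h. TCA extracts yielded pmol [14C]formyl GAR/mg protein. IC50 relative to untreated controls, triplicates.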
# KB [5] = assay: Antiproliferative activity against human KB cells at 0.1 to 10000 nM after 96 hrs in presence of 10 uM thymidine by Cell-Titer blue assay; format: functional, cell-based; method in brief: as §1
# KB [6] = assay: Antiproliferative activity against human KB cells at 0.1 to 10000 nM after 96 hrs in presence of 130 uM glycine by Cell-Titer blue assay; format: functional, cell-based; method in brief: as §1
# KB [7] = assay: Antiproliferative activity against human KB cells up to 1 uM after 96 hrs in presence of 320 uM AICA by Cell-Titer blue assay; format: functional, cell-based; method in brief: as §1
inhibition [4],Structure (SMILES),IC50 [1],IC50 [2],Activity (KB [3]),Activity (KB [5]),Activity (KB [6]),Activity (KB [7])
,CN(Cc1cc2c(=O)[nH]c(N)nc2[nH]1)C(=O)c1cccc(C(=O)N[C@@H](CCC(=O)O)C(=O)O)c1,> 1000 nM,6.36 nM,,,,
Active,CN(Cc1cc2c(=O)[nH]c(N)nc2[nH]1)C(=O)c1ccc(C(=O)N[C@@H](CCC(=O)O)C(=O)O)cc1,> 1000 nM,1.4 nM,inactive,Active,Active,
,Nc1nc2[nH]c(CCCc3ccc(C(=O)N[C@@H](CCC(=O)O)C(=O)O)cc3)cc2c(=O)[nH]1,,,inactive,Active,Active,inactive
,Nc1nc2[nH]c(CCCc3ccc(C(=O)N[C@@H](CCC(=O)O)C(=O)O)s3)cc2c(=O)[nH]1,,,inactive,Active,Active,inactive
,CN(Cc1cc2c(=O)[nH]c(N)nc2[nH]1)C(=O)c1csc(C(=O)N[C@@H](CCC(=O)O)C(=O)O)c1,> 1000 nM,> 1000 nM,,,,
,CN(Cc1cc2c(=O)[nH]c(N)nc2[nH]1)C(=O)c1cc(C(=O)N[C@@H](CCC(=O)O)C(=O)O)cs1,> 1000 nM,69.8 nM,,,,
,CN(Cc1cc2c(=O)[nH]c(N)nc2[nH]1)S(=O)(=O)c1ccc(C(=O)N[C@@H](CCC(=O)O)C(=O)O)cc1,> 1000 nM,669 nM,,,,
Active,CN(Cc1cc2c(=O)[nH]c(N)nc2[nH]1)C(=O)c1ccc(C(=O)N[C@@H](CCC(=O)O)C(=O)O)s1,> 1000 nM,4.23 nM,inactive,Active,Active,
